Measurements of several laboratories.
Tyrosine-protein phosphatase YopH: Tyrosine-protein phosphatase YopH (Yersinia enterocolitica, UniProt P15273)
BCHE: Cholinesterase (BCHE, Equus caballus, UniProt P81908)

Compound | target | effect on | mode | method | concentration | measurement | result
CCN(CC)CCCC[C@H](NC(=O)[C@H](CC(C)C)NC(=O)[C@H](C)NC(=O)[C@H](Cc1ccccc1)NC(=O)c1ccc(C(C)(C)C)cc1)C(=O)N[C@@H](CO)C(=O)OC | Transcription initiation factor TFIID subunit 1, BD2 (TAF1, Homo sapiens, UniProt P21675) | thermal stability |  | DSF | 25 µM | ΔTm | 0.62 °C
C#Cc1n[nH]c2c(-c3cn(C(C)c4ccccn4)c(=O)[nH]c3=O)cc(F)cc12 (centres unmarked) | Mitogen-activated protein kinase kinase kinase 9 (MAP3K9, Homo sapiens, UniProt P80192) | enzyme activity | inhibitor |  | 1 µM | inhibition | 5%
O=S(=O)([O-])[O-].[O]=[V+2] | Tyrosine-protein phosphatase YopH | enzyme activity | inhibitor |  | 25 µM | inhibition | 99.7%
Nc1ncc(-c2nc(N3CCOCC3)nc(N3CCOCC3)n2)c(C(F)F)n1 | Ribosomal protein S6 kinase alpha-3, C-terminal kinase domain (RPS6KA3, Homo sapiens, UniProt P51812) | binding |  | competition with immobilised ligand | 10 µM | remaining binding | 84%
COc1cc2c(cc1OC)C(=O)N(Cc1ccc(-c3cccs3)nc1)C2 | BCHE | enzyme activity | inhibitor | Ellman | 1 µM | inhibition | -2%
COc1ncccc1-c1cnn2ccc(N3CCN(C(=O)OC(C)C)CC3)nc12 | Serine/threonine-protein kinase MRCK alpha (CDC42BPA, Homo sapiens, UniProt Q5VT25) | binding |  | competition with immobilised ligand | 1 µM | remaining binding | 72%
COc1cc2c(cc1OC)C(=O)N(CC1CCN(CC3CCNC3)CC1)C2 (centres unmarked) | BCHE | enzyme activity | inhibitor | Ellman | 1 µM | inhibition | -13.6%
[O]=[V]([S]c1cccc[n+]1[O-])[S]c1cccc[n+]1[O-] | Tyrosine-protein phosphatase YopH | enzyme activity | inhibitor |  | 25 µM | inhibition | 99.5%
